Laboratory results published in ChEMBL document CHEMBL3797186, “Single Residue Substitutions That Confer Voltage-Gated Sodium Ion Channel Subtype Selectivity in the NaV1.7 Inhibitory Peptide GpTx-1” (J Med Chem, 2016).
Positions of bridges follow the written chain, without caps; N, C: chain ends. Non-standard residues stand in square brackets, D forms with d. Residues, ends and D or L forms follow the SMILES beside them. 1Nal = N[C@@H](Cc1cccc2ccccc12)C(=O)O

What was measured:
[1] = biological target: Sodium channel protein type 9 subunit alpha (Homo sapiens, UniProt Q15858); experiment: Inhibition of human Nav1.7 expressed in HEK293 cells assessed as inward peak current by ion-works quattro patch clamp electrophysiology method; format: cell-based
[2] = biological target: Sodium channel protein type 5 subunit alpha (Homo sapiens, UniProt Q14524); experiment: Inhibition of human Nav1.5 expressed in HEK293 cells assessed as inward peak current by ion-works quattro patch clamp electrophysiology method; format: cell-based
Procedure, shortened: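 Stable HEK293 line expressing human NaV1.5, recorded by population patch clamp on the IonWorks Quattro.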

Sequence of Sodium channel protein type 9 subunit alpha (Q15858 whole entry): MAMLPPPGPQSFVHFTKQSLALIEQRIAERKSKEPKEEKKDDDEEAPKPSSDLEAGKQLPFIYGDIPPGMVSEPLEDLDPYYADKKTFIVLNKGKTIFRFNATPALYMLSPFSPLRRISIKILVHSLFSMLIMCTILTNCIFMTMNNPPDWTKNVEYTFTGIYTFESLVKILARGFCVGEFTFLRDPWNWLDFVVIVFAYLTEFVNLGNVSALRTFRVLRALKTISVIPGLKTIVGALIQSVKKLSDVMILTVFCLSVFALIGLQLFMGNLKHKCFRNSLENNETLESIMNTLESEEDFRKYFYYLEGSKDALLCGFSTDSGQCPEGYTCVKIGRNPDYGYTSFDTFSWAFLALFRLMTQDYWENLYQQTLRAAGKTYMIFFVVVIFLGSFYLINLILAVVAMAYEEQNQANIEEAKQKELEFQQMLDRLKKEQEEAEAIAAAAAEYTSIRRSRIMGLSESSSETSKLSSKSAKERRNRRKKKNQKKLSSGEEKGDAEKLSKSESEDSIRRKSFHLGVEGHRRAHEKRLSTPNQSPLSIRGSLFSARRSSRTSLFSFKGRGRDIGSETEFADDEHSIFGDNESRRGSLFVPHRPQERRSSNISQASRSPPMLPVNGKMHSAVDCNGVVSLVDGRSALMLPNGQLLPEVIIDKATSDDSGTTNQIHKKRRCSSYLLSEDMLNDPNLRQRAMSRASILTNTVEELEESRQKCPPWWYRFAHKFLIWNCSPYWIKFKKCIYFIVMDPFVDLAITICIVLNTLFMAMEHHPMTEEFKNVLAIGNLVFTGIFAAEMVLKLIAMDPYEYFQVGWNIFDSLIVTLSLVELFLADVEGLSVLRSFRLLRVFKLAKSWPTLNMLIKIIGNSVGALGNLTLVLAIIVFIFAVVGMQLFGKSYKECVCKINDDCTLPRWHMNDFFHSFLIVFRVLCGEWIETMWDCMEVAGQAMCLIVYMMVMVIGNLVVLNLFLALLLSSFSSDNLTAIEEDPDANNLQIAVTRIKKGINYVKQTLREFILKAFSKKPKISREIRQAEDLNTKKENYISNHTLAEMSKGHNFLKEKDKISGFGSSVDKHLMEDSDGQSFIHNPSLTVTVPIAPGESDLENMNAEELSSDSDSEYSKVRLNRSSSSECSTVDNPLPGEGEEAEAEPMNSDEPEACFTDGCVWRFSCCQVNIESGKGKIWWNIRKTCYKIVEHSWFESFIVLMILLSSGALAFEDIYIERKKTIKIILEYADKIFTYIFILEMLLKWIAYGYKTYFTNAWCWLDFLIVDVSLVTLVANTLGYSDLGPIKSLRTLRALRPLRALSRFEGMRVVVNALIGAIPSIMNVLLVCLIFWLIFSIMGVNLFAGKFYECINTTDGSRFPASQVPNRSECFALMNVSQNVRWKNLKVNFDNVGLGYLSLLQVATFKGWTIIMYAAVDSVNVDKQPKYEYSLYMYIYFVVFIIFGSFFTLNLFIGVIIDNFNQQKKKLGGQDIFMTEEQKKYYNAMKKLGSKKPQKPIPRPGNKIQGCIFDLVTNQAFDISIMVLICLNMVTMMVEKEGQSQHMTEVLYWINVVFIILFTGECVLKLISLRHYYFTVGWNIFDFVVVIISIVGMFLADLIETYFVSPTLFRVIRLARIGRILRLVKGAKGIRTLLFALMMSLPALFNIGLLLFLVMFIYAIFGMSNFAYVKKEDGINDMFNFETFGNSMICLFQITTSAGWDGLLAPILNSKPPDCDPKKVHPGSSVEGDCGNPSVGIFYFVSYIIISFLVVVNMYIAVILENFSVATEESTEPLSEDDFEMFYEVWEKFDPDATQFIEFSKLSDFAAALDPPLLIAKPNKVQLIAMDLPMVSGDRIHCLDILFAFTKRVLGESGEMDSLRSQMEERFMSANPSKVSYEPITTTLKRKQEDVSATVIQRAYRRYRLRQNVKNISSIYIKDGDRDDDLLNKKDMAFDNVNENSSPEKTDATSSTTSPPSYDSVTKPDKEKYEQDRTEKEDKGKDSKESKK
Sequence of Sodium channel protein type 5 subunit alpha (Q14524 whole entry): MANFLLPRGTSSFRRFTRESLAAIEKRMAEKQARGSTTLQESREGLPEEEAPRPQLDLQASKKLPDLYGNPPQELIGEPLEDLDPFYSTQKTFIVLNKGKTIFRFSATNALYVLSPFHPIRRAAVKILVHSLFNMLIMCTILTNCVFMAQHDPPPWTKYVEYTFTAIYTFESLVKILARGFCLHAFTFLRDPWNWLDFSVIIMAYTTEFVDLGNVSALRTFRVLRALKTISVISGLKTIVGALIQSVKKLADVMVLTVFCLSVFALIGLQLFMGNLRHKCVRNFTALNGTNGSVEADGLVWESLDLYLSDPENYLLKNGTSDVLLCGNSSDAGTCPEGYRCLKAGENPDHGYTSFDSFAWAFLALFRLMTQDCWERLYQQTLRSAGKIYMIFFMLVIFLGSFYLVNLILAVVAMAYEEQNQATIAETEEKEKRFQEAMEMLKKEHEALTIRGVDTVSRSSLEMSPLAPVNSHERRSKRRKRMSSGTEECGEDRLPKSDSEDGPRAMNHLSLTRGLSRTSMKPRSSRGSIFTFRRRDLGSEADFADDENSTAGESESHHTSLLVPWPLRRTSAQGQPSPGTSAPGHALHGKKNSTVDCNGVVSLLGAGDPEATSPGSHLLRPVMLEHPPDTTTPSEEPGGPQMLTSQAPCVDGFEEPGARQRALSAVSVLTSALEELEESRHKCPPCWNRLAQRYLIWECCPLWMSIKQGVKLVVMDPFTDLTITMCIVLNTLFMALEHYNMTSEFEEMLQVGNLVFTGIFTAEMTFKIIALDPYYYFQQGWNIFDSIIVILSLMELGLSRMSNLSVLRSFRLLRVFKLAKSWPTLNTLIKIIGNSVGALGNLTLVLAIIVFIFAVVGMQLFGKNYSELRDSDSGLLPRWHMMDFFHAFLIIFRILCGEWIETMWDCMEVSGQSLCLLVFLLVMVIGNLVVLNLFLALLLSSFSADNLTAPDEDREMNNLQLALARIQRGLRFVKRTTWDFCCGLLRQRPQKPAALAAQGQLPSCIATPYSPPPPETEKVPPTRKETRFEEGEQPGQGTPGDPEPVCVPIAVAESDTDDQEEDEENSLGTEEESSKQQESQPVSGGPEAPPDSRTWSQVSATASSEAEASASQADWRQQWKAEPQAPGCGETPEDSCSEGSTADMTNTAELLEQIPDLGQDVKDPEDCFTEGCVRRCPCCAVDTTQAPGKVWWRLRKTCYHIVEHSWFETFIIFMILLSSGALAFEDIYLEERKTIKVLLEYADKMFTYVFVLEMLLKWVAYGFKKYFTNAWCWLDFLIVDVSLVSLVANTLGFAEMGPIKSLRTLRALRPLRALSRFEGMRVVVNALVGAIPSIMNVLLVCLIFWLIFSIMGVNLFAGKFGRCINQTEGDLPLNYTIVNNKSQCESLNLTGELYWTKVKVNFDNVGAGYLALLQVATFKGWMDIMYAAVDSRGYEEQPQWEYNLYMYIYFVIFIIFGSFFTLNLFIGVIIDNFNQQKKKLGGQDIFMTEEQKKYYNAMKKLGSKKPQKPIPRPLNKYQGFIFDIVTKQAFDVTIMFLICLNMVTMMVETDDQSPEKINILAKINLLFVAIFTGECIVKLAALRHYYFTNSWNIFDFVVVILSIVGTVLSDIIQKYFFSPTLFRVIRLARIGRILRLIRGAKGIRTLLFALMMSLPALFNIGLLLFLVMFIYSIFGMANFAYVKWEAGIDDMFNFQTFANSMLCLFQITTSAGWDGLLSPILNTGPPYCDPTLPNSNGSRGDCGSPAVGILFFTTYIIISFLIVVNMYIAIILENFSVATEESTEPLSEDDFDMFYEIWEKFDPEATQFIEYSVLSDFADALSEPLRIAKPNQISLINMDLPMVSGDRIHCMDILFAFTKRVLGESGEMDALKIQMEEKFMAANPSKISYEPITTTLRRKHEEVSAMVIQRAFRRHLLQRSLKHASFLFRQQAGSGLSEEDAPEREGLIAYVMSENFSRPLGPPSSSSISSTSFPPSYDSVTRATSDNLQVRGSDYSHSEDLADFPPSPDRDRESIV

| SMILES | IC50 [1] | IC50 [2] |
| --- | --- | --- |
| CC[C@H](C)[C@@H]1NC(=O)[C@@H]2CSSC[C@@H]3NC(=O)[C@H](C(C)C)NC(=O)[C@H](CC(C)C)NC(=O)[C@H](Cc4c[nH]c5ccccc45)NC(=O)[C@@H]4CCCN4C(=O)[C@H](CCCNC(=N)N)NC(=O)[C@H](CSSC[C@H](NC(=O)[C@@H](N)CC(=O)O)C(=O)N[C@@H](CC(C)C)C(=O)NCC(=O)N[C@@H](Cc4ccccc4)C(=O)N[C@@H](CCSC)C(=O)N[C@@H](CCCNC(=N)N)C(=O)N[C@@H](CCCCN)C(=O)N2)NC(=O)[C@H](CSSC[C@@H](C(=O)N[C@@H](CCCCN)C(=O)N[C@@H](Cc2ccc(O)cc2)C(=O)N[C@H](C(=O)N[C@@H](Cc2ccccc2)C(N)=O)C(C)C)NC(=O)[C@H](Cc2c[nH]c4ccccc24)NC(=O)[C@H](CCCCN)NC(=O)[C@H](Cc2cnc[nH]2)NC(=O)[C@H]([C@@H](C)O)NC(=O)[C@H](CCCNC(=N)N)NC(=O)[C@H](CO)NC3=O)NC(=O)[C@H](CCCCN)NC(=O)[C@H](CC(=O)O)NC(=O)[C@H](CC(N)=O)NC(=O)[C@H](CC(=O)O)NC(=O)[C@@H]2CCCN2C1=O (H-DCLGFMRKCIPDNDKCCRPWLVCSRTHKWCKYVF-NH2; disulfide 2-17, 9-23, 16-30) | 0.07 µM | > 5 µM |
| CC[C@H](C)[C@@H]1NC(=O)[C@@H]2CSSC[C@@H]3NC(=O)[C@H](C(C)C)NC(=O)[C@H](CC(C)C)NC(=O)[C@H](CC(N)=O)NC(=O)[C@@H]4CCCN4C(=O)[C@H](CCCNC(=N)N)NC(=O)[C@H](CSSC[C@H](NC(=O)[C@@H](N)Cc4cccc5ccccc45)C(=O)N[C@@H](CC(C)C)C(=O)NCC(=O)N[C@@H](Cc4ccccc4)C(=O)N[C@@H](CCSC)C(=O)N[C@@H](CCCNC(=N)N)C(=O)N[C@@H](CCCCN)C(=O)N2)NC(=O)[C@H](CSSC[C@@H](C(=O)N[C@@H](CCCCN)C(=O)N[C@@H](Cc2ccc(O)cc2)C(=O)N[C@H](C(=O)N[C@@H](Cc2ccccc2)C(N)=O)C(C)C)NC(=O)[C@H](Cc2c[nH]c4ccccc24)NC(=O)[C@H](CCCCN)NC(=O)[C@H](Cc2c[nH]cn2)NC(=O)[C@H]([C@@H](C)O)NC(=O)[C@H](CCCNC(=N)N)NC(=O)[C@H](CO)NC3=O)NC(=O)[C@H](CCCCN)NC(=O)[C@H](CC(=O)O)NC(=O)[C@H](CC(N)=O)NC(=O)[C@H](CC(=O)O)NC(=O)[C@@H]2CCCN2C1=O (H-[1Nal]CLGFMRKCIPDNDKCCRPNLVCSRTHKWCKYVF-NH2; disulfide 2-17, 9-23, 16-30) | 0.1 µM | > 5 µM |
| CC[C@H](C)[C@@H]1NC(=O)[C@@H]2CSSC[C@@H]3NC(=O)[C@H](C(C)C)NC(=O)[C@H](CC(C)C)NC(=O)[C@H](CC(N)=O)NC(=O)[C@@H]4CCCN4C(=O)[C@H](CCCNC(=N)N)NC(=O)[C@H](CSSC[C@H](NC(=O)[C@@H](N)CC(=O)O)C(=O)N[C@@H](CC(C)C)C(=O)NCC(=O)N[C@@H](Cc4ccccc4)C(=O)N[C@@H](CCSC)C(=O)N[C@@H](CCCNC(=N)N)C(=O)N[C@@H](CCCCN)C(=O)N2)NC(=O)[C@H](CSSC[C@@H](C(=O)N[C@@H](CCCCN)C(=O)N[C@@H](Cc2ccc(O)cc2)C(=O)N[C@H](C(=O)N[C@@H](Cc2ccccc2)C(N)=O)C(C)C)NC(=O)[C@H](Cc2c[nH]c4ccccc24)NC(=O)[C@H](CCCCN)NC(=O)[C@H](Cc2c[nH]cn2)NC(=O)[C@H]([C@@H](C)O)NC(=O)[C@H](CCCNC(=N)N)NC(=O)[C@H](CO)NC3=O)NC(=O)[C@H](CCCCN)NC(=O)[C@H](CC(=O)O)NC(=O)[C@H](CC(N)=O)NC(=O)[C@H](Cc2cccc3ccccc23)NC(=O)[C@@H]2CCCN2C1=O (H-DCLGFMRKCIP[1Nal]NDKCCRPNLVCSRTHKWCKYVF-NH2; disulfide 2-17, 9-23, 16-30) | 0.1 µM | > 5 µM |
| CC[C@H](C)[C@@H]1NC(=O)[C@@H]2CSSC[C@@H]3NC(=O)[C@H](C(C)C)NC(=O)[C@H](CC(C)C)NC(=O)[C@H](CC(N)=O)NC(=O)[C@@H]4CCCN4C(=O)[C@H](CCCNC(=N)N)NC(=O)[C@H](CSSC[C@H](NC(=O)[C@@H](N)CC(=O)O)C(=O)N[C@@H](CC(C)C)C(=O)NCC(=O)N[C@@H](Cc4ccccc4)C(=O)N[C@@H](CCSC)C(=O)N[C@@H](CCCNC(=N)N)C(=O)N[C@@H](CCCCN)C(=O)N2)NC(=O)[C@H](CSSC[C@@H](C(=O)N[C@@H](CCCCN)C(=O)N[C@@H](CCCCN)C(=O)N[C@H](C(=O)N[C@@H](Cc2ccccc2)C(N)=O)C(C)C)NC(=O)[C@H](Cc2c[nH]c4ccccc24)NC(=O)[C@H](CCCCN)NC(=O)[C@H](Cc2cnc[nH]2)NC(=O)[C@H]([C@@H](C)O)NC(=O)[C@H](CCCNC(=N)N)NC(=O)[C@H](CO)NC3=O)NC(=O)[C@H](CCCCN)NC(=O)[C@H](CC(=O)O)NC(=O)[C@H](CC(N)=O)NC(=O)[C@H](CC(=O)O)NC(=O)[C@@H]2CCCN2C1=O (H-DCLGFMRKCIPDNDKCCRPNLVCSRTHKWCKKVF-NH2; disulfide 2-17, 9-23, 16-30) | > 4.9 µM | > 5 µM |
| CSCC[C@@H]1NC(=O)[C@H](Cc2ccccc2)NC(=O)CNC(=O)[C@H](CC(C)C)NC(=O)[C@@H](NC(=O)[C@@H](N)CC(=O)O)CSSC[C@@H]2NC(=O)[C@@H]3CSSC[C@@H](C(=O)N[C@@H](CCCCN)C(=O)N[C@@H](Cc4ccc(O)cc4)C(=O)N[C@H](C(=O)N[C@@H](Cc4ccccc4)C(N)=O)C(C)C)NC(=O)[C@H](Cc4c[nH]c5ccccc45)NC(=O)[C@H](CCCCN)NC(=O)[C@H](Cc4cnc[nH]4)NC(=O)[C@H]([C@@H](C)O)NC(=O)[C@H](CCCNC(=N)N)NC(=O)[C@H](CO)NC(=O)[C@H](CSSC[C@H](NC(=O)[C@H](CCCCN)NC(=O)[C@H](CCCNC(=N)N)NC1=O)C(=O)N[C@@H](Cc1cc4ccccc4[nH]1)C(=O)N1CCC[C@H]1C(=O)N[C@@H](CC(=O)O)C(=O)N[C@@H](CC(N)=O)C(=O)N[C@@H](CC(=O)O)C(=O)N[C@@H](CCCCN)C(=O)N3)NC(=O)[C@H](C(C)C)NC(=O)[C@H](CC(C)C)NC(=O)[C@H](CC(N)=O)NC(=O)[C@@H]1CCCN1C(=O)[C@H](CCCNC(=N)N)NC2=O | 0.13 µM | > 5 µM |
| CC[C@H](C)[C@@H]1NC(=O)[C@@H]2CSSC[C@@H]3NC(=O)[C@H](C(C)C)NC(=O)[C@H](CC(C)C)NC(=O)[C@H](CC(N)=O)NC(=O)[C@@H]4CCCN4C(=O)[C@H](CCCNC(=N)N)NC(=O)[C@H](CSSC[C@H](NC(=O)[C@@H](N)CC(=O)O)C(=O)N[C@@H](CC(C)C)C(=O)NCC(=O)N[C@@H](Cc4ccccc4)C(=O)N[C@@H](CCSC)C(=O)N[C@@H](CCCNC(=N)N)C(=O)N[C@@H](CCCCN)C(=O)N2)NC(=O)[C@H](CSSC[C@@H](C(=O)N[C@@H](CCCCN)C(=O)N[C@@H](Cc2ccc(O)cc2)C(=O)N[C@H](C(=O)N[C@@H](Cc2ccccc2)C(N)=O)C(C)C)NC(=O)[C@H](Cc2c[nH]c4ccccc24)NC(=O)[C@H](CCCCN)NC(=O)[C@H](Cc2cnc[nH]2)NC(=O)[C@H](CCC(=O)O)NC(=O)[C@H](CCCNC(=N)N)NC(=O)[C@H](CO)NC3=O)NC(=O)[C@H](CCCCN)NC(=O)[C@H](CC(=O)O)NC(=O)[C@H](CC(N)=O)NC(=O)[C@H](CC(=O)O)NC(=O)[C@@H]2CCCN2C1=O (H-DCLGFMRKCIPDNDKCCRPNLVCSREHKWCKYVF-NH2; disulfide 2-17, 9-23, 16-30) | 0.69 µM | > 5 µM |
| CSCC[C@@H]1NC(=O)[C@H](Cc2ccccc2)NC(=O)CNC(=O)[C@H](CC(C)C)NC(=O)[C@@H](NC(=O)[C@@H](N)CC(=O)O)CSSC[C@@H]2NC(=O)[C@@H]3CSSC[C@@H](C(=O)N[C@@H](CCCCN)C(=O)N[C@@H](Cc4ccc(O)cc4)C(=O)N[C@H](C(=O)N[C@@H](Cc4ccccc4)C(N)=O)C(C)C)NC(=O)[C@H](Cc4c[nH]c5ccccc45)NC(=O)[C@H](CCCCN)NC(=O)[C@H](Cc4cnc[nH]4)NC(=O)[C@H]([C@@H](C)O)NC(=O)[C@H](CCCNC(=N)N)NC(=O)[C@H](CO)NC(=O)[C@H](CSSC[C@H](NC(=O)[C@H](CCCCN)NC(=O)[C@H](CCCNC(=N)N)NC1=O)C(=O)N[C@@H](CCCNC(=N)N)C(=O)N1CCC[C@H]1C(=O)N[C@@H](CC(=O)O)C(=O)N[C@@H](CC(N)=O)C(=O)N[C@@H](CC(=O)O)C(=O)N[C@@H](CCCCN)C(=O)N3)NC(=O)[C@H](C(C)C)NC(=O)[C@H](CC(C)C)NC(=O)[C@H](CC(N)=O)NC(=O)[C@@H]1CCCN1C(=O)[C@H](CCCNC(=N)N)NC2=O (H-DCLGFMRKCRPDNDKCCRPNLVCSRTHKWCKYVF-NH2; disulfide 2-17, 9-23, 16-30) | 0.17 µM | > 5 µM |
| CC[C@H](C)[C@@H]1NC(=O)[C@H]2CSSC[C@H]3NC(=O)[C@H](C(C)C)NC(=O)[C@H](CC(C)C)NC(=O)[C@H](CC(N)=O)NC(=O)[C@@H]4CCCN4C(=O)[C@H](CCCNC(=N)N)NC(=O)[C@H](CSSC[C@H](NC(=O)[C@@H](N)CC(=O)O)C(=O)N[C@@H](CC(C)C)C(=O)NCC(=O)N[C@@H](Cc4ccccc4)C(=O)N[C@@H](CCSC)C(=O)N[C@@H](CCCNC(=N)N)C(=O)N[C@@H](CCCCN)C(=O)N2)NC(=O)[C@@H](CSSC[C@@H](C(=O)N[C@@H](CCCCN)C(=O)N[C@@H](Cc2ccc(O)cc2)C(=O)N[C@H](C(=O)N[C@@H](Cc2ccccc2)C(N)=O)C(C)C)NC(=O)[C@H](Cc2c[nH]c4ccccc24)NC(=O)[C@H](CCCCN)NC(=O)[C@H](C)NC(=O)[C@H]([C@@H](C)O)NC(=O)[C@H](CCCNC(=N)N)NC(=O)[C@H](CO)NC3=O)NC(=O)[C@H](CCCCN)NC(=O)[C@H](CC(=O)O)NC(=O)[C@H](CC(N)=O)NC(=O)[C@H](CC(=O)O)NC(=O)[C@@H]2CCCN2C1=O | 0.97 µM | > 5 µM |
